Assay results taken from ChEMBL document CHEMBL1156126, “Synthesis of some new pyrazolo[3,4-d]pyrimidine derivatives of expected anticancer and radioprotective activity” (Eur J Med Chem, 2010).
Values after ≈ are worked out from the molar mass of the structure shown.

How the values were obtained:
[1] = Antitumor activity against mouse EAC assessed as non viable cells at 100 ug/ml after 2 hrs by trypan blue exclusion assay; format: functional, Ehrlich
Outline: (§1)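 EAC cells aspirated from ascitic fluid of preinoculated mice (line maintained by weekly i.p. transplantation), suspended in saline at 2.5×10⁶/ml. Compounds dissolved in DMSO:saline 0.7:0.3 at 1, 0.75, 0.5, 0.25 mg/ml stocks; 0.1 ml added to 0.8 ml saline plus 0.1 ml cells. Incubation 37 °C, 2 h; non-viable cells counted by trypan blue exclusion. IC50 taken from survival-versus-concentration curve.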

[2] = Antitumor activity against mouse EAC assessed as non viable cells at 75 ug/ml after 2 hrs by trypan blue exclusion assay; format: functional, Ehrlich; outline: as §1
[3] = Antitumor activity against mouse EAC assessed as non viable cells at 50 ug/ml after 2 hrs by trypan blue exclusion assay; format: functional, Ehrlich; outline: as §1
[4] = Antitumor activity against mouse EAC assessed as non viable cells at 25 ug/ml after 2 hrs by trypan blue exclusion assay; format: functional, Ehrlich; outline: as §1
[5] = Antitumor activity against mouse EAC after 2 hrs by trypan blue exclusion assay; format: functional, cell-based; conditions: Ehrlich; outline: as §1
Mus musculus [6] = assay: Radioprotective activity in 6Gy gamma irradiated Swiss albino mouse assessed as reduction in gamma irradiation-inhibited blood glutathione content at 150 mg/kg, ip administered as 3 doses in alternative days up to 7 days pretreated 30 mins before gamma-irradiation relative to control; format: functional; set-up: scale not given: the % may be the effect or the level left; conditions: route intraperitoneal
Mus musculus [7] = assay: Radioprotective activity in 6 Gy gamma irradiated Swiss albino mouse assessed as change blood superoxide dismutase activity at 150 mg/kg, ip administered as 3 doses in alternative days up to 7 days relative to control; format: functional; conditions: route intraperitoneal
Mus musculus [8] = assay: Radioprotective activity in 6 Gy gamma irradiated Swiss albino mouse assessed as change in gamma irradiation-induced blood superoxide dismutase activity at 150 mg/kg, ip administered as 3 doses in alternative days up to 7 days pretreated 30 mins before gamma-irradiation relative to control; format: functional; conditions: route intraperitoneal
Mus musculus [9] = assay: Radioprotective activity in 6Gy gamma irradiated Swiss albino mouse assessed as reduction in lipid peroxidation at 150 mg/kg, ip administered as 3 doses in alternative days up to 7 days relative to control; format: functional; set-up: scale not given: the % may be the effect or the level left; conditions: route intraperitoneal
Mus musculus [10] = assay: Radioprotective activity in 6Gy gamma irradiated Swiss albino mouse assessed as reduction in gamma irradiation-induced lipid peroxidation at 150 mg/kg, ip administered as 3 doses in alternative days up to 7 days pretreated 30 mins before gamma-irradiation relative to control; format: functional; set-up: scale not given: the % may be the effect or the level left; conditions: route intraperitoneal
Mus musculus [11] = assay: Radioprotective activity in 6Gy gamma irradiated Swiss albino mouse assessed as survival at 150 mg/kg, ip administered as 3 doses in alternative days up to 7 days relative to control; format: functional; conditions: route intraperitoneal
Outline: (§2)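 Female Swiss albino mice (25–30 g), 10 per group. Test agent was suspended in carboxymethylcellulose and given ip every other day, 3 injections over 7 days, each 30 min before whole-body gamma irradiation (Cs-137, 6 Gy, 0.86 Gy/min). Groups were untreated, CMC, radiation-only and drug-only. Survival is the percentage of animals alive 7 days after the radiation dose.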

Mus musculus [12] = assay: Radioprotective activity in 6Gy gamma irradiated Swiss albino mouse assessed as […] at 150 mg/kg, ip administered as 3 doses in alternative days up to 7 days pretreated 30 mins before gamma-irradiation relative to control; format: functional; conditions: route intraperitoneal; outline: as §2
Mus musculus [13] = assay: Radioprotective activity in 6Gy gamma irradiated Swiss albino mouse assessed as increase in blood glutathione content at 150 mg/kg, ip administered as 3 doses in alternative days up to 7 days relative to control; conditions: route intraperitoneal

Row | SMILES | Activity [1] [%] | Activity [2] [%] | Activity [3] [%] | Activity [4] [%] | IC50 [5] [µg/mL] | Activity (Mus musculus [6]) [%] | Activity (Mus musculus [7]) [%] | Activity (Mus musculus [8]) [%] | Activity (Mus musculus [9]) [%] | Activity (Mus musculus [10]) [%] | Activity (Mus musculus [11]) [%] | Activity (Mus musculus [12]) [%] | Activity (Mus musculus [13]) [%]
1 | Nn1c(=O)[nH]c2c(cnn2-c2ccccc2)c1=O | 50 | 30 | 20 | 10 | 100 (≈ 411 µM) | – | – | – | – | – | – | – | –
2 | O=c1c2cnn(-c3ccccc3)c2ncn1Cc1ccccc1 | 80 | 20 | 10 | 10 | 90 (≈ 298 µM) | – | – | – | – | – | – | – | –
3 | Nn1cnc2c(cnn2-c2ccccc2)c1=S | 10 | 10 | 10 | 10 | > 100 | 9.63 | -2.04 | -9.3 | 5.33 | -6.19 | 100 | 100 | 4.95
4 | O=c1c2cnn(-c3ccccc3)c2nc2ocnn12 | 0 | 0 | 0 | 10 | > 100 | – | – | – | – | – | – | – | –
5 | O=c1c2cnn(-c3ccccc3)c2nc2[nH]c3ccccc3n12 | 0 | 0 | 0 | 10 | > 100 | – | – | – | – | – | – | – | –
6 | S=c1nc2c3cnn(-c4ccccc4)c3ncn2[nH]1 | 30 | 10 | 10 | 10 | > 100 | – | – | – | – | – | – | – | –
7 | O=C1/C(=C/c2ccccc2)N=C(c2ccccc2)N1n1cnc2c(cnn2-c2ccccc2)c1=O | 0 | 0 | 0 | 10 | > 100 | – | – | – | – | – | – | – | –
8 | O=c1oc2nc3c(cnn3-c3ccccc3)c(=O)n2c2ccccc12 | 30 | 30 | 10 | 10 | > 100 | – | – | – | – | – | – | – | –
9 | CSC(=NS(=O)(=O)c1ccc(Nc2nn3c(=O)c4cnn(-c5ccccc5)c4nc3o2)cc1)SC | 20 | 10 | 10 | 10 | > 100 | – | – | – | – | – | – | – | –
10 | COc1cccc2c1C(=O)c1c(O)c3c(c(O)c1C2=O)C[C@@](O)(C(=O)CO)C[C@@H]3O[C@H]1C[C@H](N)[C@H](O)[C@H](C)O1 [DOXORUBICIN] | 100 | 75 | 55 | 20 | 52 (≈ 95.7 µM) | – | – | – | – | – | – | – | –
